Assay outcomes (PubChem BioAssay)
Myeloid diff 2 = compounds promoting myeloid differentiation. ER-HoxA9 myeloid progenitors, lysozyme-GFP differentiation, flow cytometry. calls only at 10 µM. actives 1% (n = 360,000). AID 624256;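 active means normalized GFP-positive differentiation at or above the plate's own cutoff, the solvent-only control mean plus 3 SD; inconclusive means no clear call, values can overlap the other calls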;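 further: cells exposed to compound for four days before flow analysis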
Xi reactivation = activators of X-chromosome reactivation in mouse fibroblasts | XiGFP mouse fibroblasts, % GFP-positive cells imaging, 3 d; cells co-treated with 5-aza-dC sensitizer; scaled so ellipticine positive control = 100% | actives 0.055% (n = 360,000) | activation, % at 7.58 µM;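 active means mean normalized replicate activation at least 10% and every replicate at or above 10%; inconclusive means only one of the two criteria met; inactive means mean below 10% and not all replicates reach 10%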;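 further: 0% = median of on-plate neutral control wells and 100% = ellipticine 6 µM median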
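System: 68-5-11 XiGFP fibroblast line | Buffer or medium: DMEM containing 5-aza-dC | Compound: Single point | Times: Compounds 3 days, fix/stain 15 min at room temperature | Benchmarks: Positive control ellipticine, 6 µM final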
ABCB6 inh MLPCN = blocks the human ABCB6 transporter. K562-ABCB6 porphyrin accumulation, flow cytometry, 1 h; hits give low values. fluorescence ratio to DMSO, % at 10 µM. actives 0.19% (n = 360,000);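 active means fluorescence ratio to DMSO below 75%, the collection mean minus 3 SD; inconclusive means too few cells collected in the well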;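 further: signal is porphyrin accumulated inside mitochondria; 100% equals median channel fluorescence of DMSO control wells; lower ratio means ABCB6 inhibition with less porphyrin fluorescence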
Target sequence (Q9NP58 whole entry, looked up): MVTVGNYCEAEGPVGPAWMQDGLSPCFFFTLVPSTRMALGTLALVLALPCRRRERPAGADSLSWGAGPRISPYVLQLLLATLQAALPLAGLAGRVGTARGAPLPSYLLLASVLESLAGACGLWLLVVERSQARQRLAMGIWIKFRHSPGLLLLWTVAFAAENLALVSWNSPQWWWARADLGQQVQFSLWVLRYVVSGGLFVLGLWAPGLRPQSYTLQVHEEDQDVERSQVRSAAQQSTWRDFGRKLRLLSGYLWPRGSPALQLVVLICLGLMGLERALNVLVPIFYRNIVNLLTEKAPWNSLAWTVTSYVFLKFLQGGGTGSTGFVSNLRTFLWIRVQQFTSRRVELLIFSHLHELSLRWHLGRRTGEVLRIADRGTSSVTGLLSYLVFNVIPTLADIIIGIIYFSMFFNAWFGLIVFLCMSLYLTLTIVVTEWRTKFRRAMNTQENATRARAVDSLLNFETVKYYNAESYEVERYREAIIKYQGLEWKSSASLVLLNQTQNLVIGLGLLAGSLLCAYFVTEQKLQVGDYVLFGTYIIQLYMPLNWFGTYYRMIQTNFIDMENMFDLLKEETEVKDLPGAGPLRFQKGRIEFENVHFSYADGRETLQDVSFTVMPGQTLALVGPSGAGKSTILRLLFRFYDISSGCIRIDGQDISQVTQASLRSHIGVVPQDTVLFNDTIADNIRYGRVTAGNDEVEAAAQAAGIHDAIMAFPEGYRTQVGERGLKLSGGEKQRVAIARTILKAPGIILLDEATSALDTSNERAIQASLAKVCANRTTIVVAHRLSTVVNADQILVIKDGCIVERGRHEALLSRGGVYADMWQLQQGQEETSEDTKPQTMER
The depositor's hits bear a star; i = inactive; ? = inconclusive; . = no result given; + = active, no number; ! = a repeat was not active. This is one part of a sample in which hits are shown more often than they occur.

SMILES	Myeloid diff 2	Xi reactivation	ABCB6 inh MLPCN
CCCNC(=O)C[C@H]1CC[C@@H]2[C@@H](COc3ccc(NC(=O)c4ccc(C(F)(F)F)cc4)cc3C(=O)N2C)O1	.	0	.
COc1ccc2c3c([nH]c2c1)[C@@H](CO)N(C(=O)CN1CCOCC1)CC31CN(C(C)=O)C1	.	0	.
O=c1cnnc(Nc2cccc(F)c2)[nH]1	+	0	103
COc1ccccc1C1(CCNC(C)c2cccs2)CCOC(C(C)C)C1 (stereo not given)	i	0	99
O=C(O)c1ccccc1C(=O)N1CCN(c2cccc(Cl)c2)CC1	i	.	94
CN(Cc1ccccc1)CC(O)COc1ccc(CNCCc2cccnc2)cc1 (stereo not given)	i	.	96
Cc1ccccc1NC(=O)Nc1ccc2c(c1)C(=O)N(C)[C@H]1CC[C@@H](CC(=O)O)O[C@H]1CO2	.	0	.
O=C(NCc1ccccc1Cl)c1ccc2ccccc2n1	i	0	99
CCCNC(=O)C[C@@H]1CC[C@@H]2[C@H](COC[C@H](O)CN2C(=O)Nc2c(C)noc2C)O1	.	0	.
C[C@H]1CN([C@@H](C)CO)C(=O)c2cc(NC(=O)CCCN(C)C)ccc2O[C@@H]1CN(C)S(C)(=O)=O	.	0	.
COc1ccc(NC(=O)CN2C(=O)/C(=C3\SC(=S)N(CCC(=O)O)C3=O)c3ccccc32)cc1	i	.	96
CCCNC(=O)C[C@@H]1CC[C@@H]2[C@H](COC[C@H](O)CN2C(=O)Nc2ccccc2OC)O1	.	0	.
COc1cccc(Nc2ncccc2C(=O)NCc2ccccc2)c1	+	.	182
O=C1CC/C=C\C[C@@H](CC(=O)N(CCO)Cc2ccccc2)C(=O)NC[C@@H](c2ccccc2)O1	i	0	98
Cc1cc([N+](=O)[O-])ccc1NC(=O)CN1C2CCC1CC(NC(=O)NC13CC4CC(CC(C4)C1)C3)C2 (stereo not given)	+	0	90
Cc1ccc(C)c2nc3sc(C(=O)N4CCCc5ccccc54)c(N)c3cc12	+	.	639
O=C1OC(c2ccccc2)(c2ccc3cc(O)ccc3c2)c2ccccc21 (stereo not given)	+	0	i
CN1CCN(S(=O)C23CC4CC(CC(C4)C2)C3)CC1 (stereo not given)	i	.	103
Fc1ccc(-n2cc(-c3ccccc3)[n+]3c2SCC3)cc1	i	0	101
O=C(c1ccccc1)N1CC2(C1)[C@@H](c1ccccc1)[C@@H](CO)N2Cc1cccnc1	.	0	.
CCN(C(=O)COC(=O)c1c2c(nc3ccccc13)/C(=C/c1ccccc1)CC(C)C2)C1CCS(=O)(=O)C1 (stereo not given)	+	0	100
O=S(=O)(NCC1CC1)c1cccc(S(=O)(=O)N2CCCC2)c1	+	.	102
O=[N+]([O-])c1ccc(/C=N/NC(=S)Nc2ccc(Cl)cc2Cl)s1	i	13*	114
COC(=O)[C@H]1[C@H](CO)[C@H]2Cn3c(ccc(C4=CCCCC4)c3=O)[C@H]2N1Cc1cccnc1	.	0	.
CO[C@H]1CN(C)C(=O)c2cc(NC(=O)C3CC3)ccc2OC[C@H](C)N(Cc2cccc(F)c2)C[C@H]1C	.	0	.
SMILES	Myeloid diff 2	Xi reactivation	ABCB6 inh MLPCN
S=c1nc(COc2ccccc2)[nH]c2ccccc12	+	0	202
O=C(NC1CCN(Cc2ccccc2)CC1)c1ccc(Cn2c(=S)[nH]c3ccc(N4CCOCC4)cc3c2=O)cc1	+	0	107
CC(NC(=O)CSc1nc(=O)cc(N)n1-c1ccccc1)c1ccccc1 (stereo not given)	i	0	100
O=S(=O)(NCc1cn2ccsc2n1)c1cccs1	i	.	103
FC(F)C(F)(F)Oc1cccc(Nc2nccn3c(-c4ccc5ccccc5c4)cnc23)c1	i	1	95
COC(=O)CCC(=O)NN1C(=O)c2ccccc2C1=O	i	-1	95
N#Cc1cc2c(=O)n3ccccc3nc2n(-c2ccccc2Cl)c1=O	+	0	258
C[C@H](CO)N1C[C@H](C)[C@H](CN(C)S(=O)(=O)c2ccc(Cl)cc2)OCCCC[C@H](C)Oc2ccc(NC(=O)NC3CCCCC3)cc2C1=O	.	0	.
C[C@@H]1CN([C@H](C)CO)C(=O)c2cc(NC(=O)Cc3cn(C)c4ccccc34)ccc2O[C@H]1CN(C)C(=O)Nc1ccc(F)cc1	.	-1	.
Cc1noc(C)c1NC(=O)N(C)C[C@@H]1Oc2c(NC(=O)C3CC3)cccc2C(=O)N([C@@H](C)CO)C[C@@H]1C	.	0	.
C[C@H]1CCCCO[C@H](CN(C)C(=O)CCCN(C)C)[C@@H](C)CN([C@@H](C)CO)C(=O)c2cc(NS(=O)(=O)c3cccs3)ccc2O1	.	0	.
O=C(c1ccccc1F)N1CCCc2ccccc21	+	0	90
COc1ccccc1NC(=O)CN(c1ccccc1)S(=O)(=O)c1ccccc1	i	0	97
CC[C@@H](C)[C@H](CN[C@H](CNC)C(C)C)NC[C@@H](C)c1ccc(CC(C)C)cc1	+	0	98
C[C@@H]1CN([C@H](C)CO)S(=O)(=O)c2ccc(-c3cccc(C#N)c3)cc2O[C@@H]1CN(C)C	.	0	.
COc1cccc(-c2csc(/C(C#N)=C/Nc3cc4oc5ccccc5c4cc3OC)n2)c1	i	0	122
COCCCn1c(SCC(=O)OC2CCCCC2)nnc1-c1ccco1	i	.	95
CC(=O)c1c(C)n([O-])c2cc(F)c(F)cc2[n+]1=O	+	0	104
COc1cccc(CNc2ccccc2O)c1OCc1ccccc1F	+	0	108
O=C(O)c1ccc(S(=O)(=O)NCc2cccnc2)cc1	i	0	100
O=C(O)CCCN1C(=O)/C(=C/C=C/c2ccco2)SC1=S	i	0	103
C[C@H](CO)N1C[C@H](C)[C@H](CN(C)C(=O)Nc2ccc(F)cc2)Oc2ccc(NC(=O)CCC(F)(F)F)cc2C1=O	.	1	.
COc1ccc2c(C=Nc3c(C)n(C)n(-c4ccccc4)c3=O)c(O)n(Cc3ccco3)c(=O)c2c1	+!	.	104
COC(=O)c1ccccc1-c1c2ccc(=N)cc-2oc2cc(N)ccc12	+	2	.
CC(C)CC#Cc1ccc2c(c1)O[C@@H](CN(C)Cc1ccccn1)[C@@H](C)CN([C@H](C)CO)S2(=O)=O	.	0	.
SMILES	Myeloid diff 2	Xi reactivation	ABCB6 inh MLPCN
CO[C@@H]1CN(C)C(=O)c2ccc(NC(C)=O)cc2OC[C@@H](C)N(C(=O)c2ccccc2)C[C@H]1C	.	0	.
CC1CN(C(C)C(=O)NNC(=O)c2ccc(F)cc2)CC(C)O1 (stereo not given)	+	0	99
CC(=O)N(C)C[C@H]1Oc2cc(-c3ccc(C)cc3)ccc2S(=O)(=O)N([C@H](C)CO)C[C@H]1C	.	0	.
CO[C@H]1CN(C)C(=O)c2ccc(NC(=O)C3CCCCC3)cc2OC[C@@H](C)NC[C@H]1C	.	0	.
O=C(CCCCCn1c(=S)[nH]c2cc3c(cc2c1=O)OCO3)N1CCN(c2ccccc2)CC1	i	0	98
N#C[C@@H]1[C@@H](c2ccc(C3=CCCC3)cc2)[C@@H](CO)N1C(=O)c1cccc(F)c1	.	0	.
C=CCOc1cccc(C2C(C(=O)c3ccc(C)o3)=C(O)C(=O)N2c2nccs2)c1 (stereo not given)	+	.	85
